Assay outcomes as filed in PubChem.
SMARCA2 activ = SMARCA2 (BRM) function activators, primary screen, cell-based, luminescence, high throughput; activation, % at 9.1 µM; MG213 cells, MMTV-luciferase reporter, dexamethasone, overnight; 1% of 370,000 active; in the data active = activation above about 7.8%;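 note: 0% = vehicle wells and 100% = reference activator wells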
DAX1 inh-1 = DAX1 (NR0B1) inhibitors on StAR promoter, primary screen, cell-based, luminescence, SF-1 (NR5A1), full-length DAX-1; HEK293T StAR-luciferase reporter, SF-1/DAX-1 repression relief; inhibition, % at 6.8 µM; 1.1% of 370,000 active; AID 652010, 2013;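 active = inhibition above the mean over all tested compounds plus 3 SD, cut at about 3.6% in these data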;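 note: 0% = DAX-1 cells with DMSO and 100% = cells lacking DAX-1 with DMSO; higher inhibition means more luminescence from relief of DAX-1 repression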
NR2E3 ag-1 = NR2E3 agonists in two-hybrid cells, primary screen, cell-based, luminescence, CHO-S, Gal4-NCOR/VP16-NR2E3; Photoreceptor-specific nuclear receptor (Homo sapiens), Q9Y5X4; luciferase; inhibition of corepressor binding, % at 3.98 µM; 0.35% of 360,000 active; AID 602229, 2012;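 active = inhibition above the mean of all tested compounds plus 3 SD, cut at about 70% in these data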;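 note: 0% = DMSO with NR2E3 transfected cells and 100% = cells lacking NR2E3 construct; higher means lower luciferase signal from less NR2E3 corepressor binding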
Target sequence (Q9Y5X4 whole entry, looked up, the tested form may be a part): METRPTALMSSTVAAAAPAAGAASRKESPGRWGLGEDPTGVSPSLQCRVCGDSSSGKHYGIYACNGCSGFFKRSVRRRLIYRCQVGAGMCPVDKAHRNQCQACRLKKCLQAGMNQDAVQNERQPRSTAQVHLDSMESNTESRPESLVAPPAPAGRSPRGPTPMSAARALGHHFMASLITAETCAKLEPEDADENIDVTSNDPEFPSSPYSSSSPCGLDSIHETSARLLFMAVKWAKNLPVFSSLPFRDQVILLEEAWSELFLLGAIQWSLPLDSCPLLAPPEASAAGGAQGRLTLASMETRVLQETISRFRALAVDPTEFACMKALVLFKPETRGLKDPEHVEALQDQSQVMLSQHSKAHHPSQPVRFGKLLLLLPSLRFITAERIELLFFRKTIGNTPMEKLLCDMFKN
NR2E3 ag-2 = inhibitors of NR2E3-RetCOR corepressor binding, primary screen, NR2E3 agonist project, biochemical, TR-FRET, GST-NR2E3, biotin-RetCOR; AID 2300, 2010; Photoreceptor-specific nuclear receptor (Homo sapiens), Q9Y5X4; 1536-well; inhibition of corepressor binding, % at 4.78 µM; 0.12% of 320,000 active;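 active = percent inhibition above the cutoff of mean plus 3 SD of all tested compounds, set per screening campaign, cut at about 20% in these data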;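 note: 0% = DMSO wells and 100% = biotin wells as full block of FRET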
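Material: NR2E3–RetCOR corepressor complex | Quantity: 1.35 nM GST-tagged NR2E3 final | Schedule: 5 h at 4 °C | Replication: Singlicate compound wells | Reagent: RetCOR corepressor, biotinylated, 7 nM | Controls: Biotin wells as high control, 0.6% DMSO wells as low control | Signal: TR-FRET, Eu(K)-anti-GST donor, streptavidin-D2 acceptor, ex 340, em 617/671 nm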
GASC-1 inh = inhibitors of GASC-1 histone demethylase, primary screen, biochemical, fluorescence, DELFIA europium. GST-JMJD2C(1-420) H3K9me3 demethylation. inhibition, % at 2.35 µM. Lysine-specific demethylase 4C (Homo sapiens), Q9H3R0. 0.069% of 330,000 active. AID 2099, 2009;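 active = more than half of a compound's replicate wells show inhibition beyond 50%, single wells judged on their own value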;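 note: signal counts dimethyl H3K9 product captured on neutravidin plate; 0% = median of DMSO wells and 100% = 0.3 times that DMSO median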
DAX1 inh-2 = DAX1 (NR0B1) inhibitors, primary screen, cell-based, HEK293, Gal4-DAX1, luciferase luminescence | inhibition, % at 6.75 µM | 0.99% of 340,000 active | Nuclear receptor subfamily 0 group B member 1 (Homo sapiens), P51843 | HEK293 Gal4-DAX1 luciferase reporter;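 active = inhibition above the mean over all tested compounds plus 3 SD, cut at about 4.2% in these data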;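 note: 0% = DAX1-transfected cells with DMSO and 100% = empty-vector control cells with DMSO; inhibition shows as a rise in luminescence from relieved DAX1 repression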
Starred values were filed as active, the others as inactive; x = no result shown. Only some compounds are listed: those with a hit (about 3.2% of all), similar ones and a draw of the others.

SMILES	SMARCA2 activ	DAX1 inh-1	NR2E3 ag-1	NR2E3 ag-2	GASC-1 inh	DAX1 inh-2
CCCN(CC1CC1)C(=O)CNc1nnnn1-c1ccccc1	-6.0	0.5	x	x	x	x
CCCCCCCCN1C(=O)[C@@H](CC(=O)NCc2ccc(C)o2)C[C@@]2(C(=O)OC)C1=C[C@H](C(C)C)O[C@@H]2C1CC1	-2.7	-1.7	x	x	x	x
Cc1ccccc1OCC(=O)Nc1ccc2c(c1)OCCO2	2.1	2.8	-0.5	-1.2	-0.8	8.2*
Clc1cc(Cl)c2nc(N3CCOCC3)sc2c1	4.9	0.9	-68.4	0.2	5.6	4.8*
C[C@H](O)[C@@H]1CN2CCc3c([nH]c4cccc(-c5ccccc5)c34)[C@@H]2C[C@@H]1N(C)CC1CCCCC1	0.9	0.7	x	x	x	x
O=C(CSC(=S)N1CCCC1)c1cc(Br)cc(Br)c1O	0.7	0.4	x	4.6	57.8*	x
C#CCNC(=O)C[C@@H]1C(=O)N2CCCC3=C2[C@@]1(C(=O)OCC)CCC3	-1.5	-1.0	x	x	x	x
CN1CCN(C(=O)c2ccc(Cn3cc(Cl)cn3)o2)CC1	7.9*	-0.4	8.6	-0.4	-23.7	2.8
Cc1ccc(OCCC(=O)NNC(=O)c2cc(C)oc2C)cc1	-2.4	-0.4	-23.0	3.3	-1.0	4.4*
Cc1ccc(C(=O)Nc2ccc(N3CCN(C)CC3)cc2)cc1C	0.4	1.3	-98.2	0.7	8.6	4.7*
COc1ccc(NC(=O)c2ccccc2C)cc1	1.1	1.6	-99.9	2.9	15.9	6.3*
C/C=C(\C)C(=O)OC1[C@H](OC(C)=O)C2(CO)C(CC1(C)C)C1=CCC3C4(C)CCC(O[C@@H]5O[C@H](C(=O)O)[C@@H](O[C@@H]6O[C@H](CO)[C@@H](O)[C@H](O)[C@H]6O)[C@H](O)[C@H]5O[C@H]5O[C@H](CO)[C@@H](O)[C@H](O)[C@H]5O)[C@](C)(CO)C4CCC3(C)[C@]1(C)C[C@H]2O (stereo partly drawn)	x	x	105.8*	x	x	-4.1
Cc1ccccc1NC(=O)Nc1cc(-c2ccccc2)nn1C	2.4	0.3	-22.1	-2.0	x	6.6*
CCCCC(=O)N1CCN(c2nc3ccc(OCC)cc3s2)CC1	-1.6	-0.4	-8.2	-5.8	-15.8	-2.1
COc1cc(/C=C2/CCCC(C(=O)C(F)(F)F)=C2O)ccc1O	1.1	0.7	-20.4	3.4	3.6	1.2
Cc1cc(C)n2c(Nc3c(C)cccc3C)c(-c3ccccn3)nc2n1	-2.8	0.6	-0.6	x	x	x
CCC(CO)(CO)N(CC(=O)Nc1ccc(OC)cc1)CC(=O)Nc1ccc(OC)cc1	-0.3	0.5	4.9	0.8	-6.9	0.0
Cc1cc(C)c2c(N)c(C(=O)NN)sc2n1	-1.7	-1.0	-14.2	-5.1	11.5	-0.5
O=C1CCCC(c2ccccc2)N1 (stereo not drawn)	-2.0	0.6	-10.7	-1.3	-5.5	5.2*
Cc1cc(/C=N/NC(=O)c2cccc(F)c2)c(C)n1-c1ccccc1	6.1	1.9	-21.0	4.8	-8.3	4.5*
COc1cccc(CC(NC(C)=O)C(=O)NC2CCN(S(=O)(=O)c3ccc(NC(C)=O)cc3)CC2)c1OC (stereo not drawn)	-3.8	0.2	-22.6	0.0	8.6	-0.8
Oc1ccc(-c2nc3ccccc3s2)cc1	4.0	4.2*	-180.6	-2.1	11.6	1.3
Cc1ccccc1NC(=O)c1ccc2ccccc2c1	3.4	1.1	-78.2	-0.5	-1.2	5.0*
O=C(CSc1nnc(-c2ccccc2)n1-c1ccc(Cl)cc1)c1ccccc1Br	2.1	-1.0	x	x	x	x
NC(=O)c1ccc(Oc2ccc(C(N)=O)cc2)cc1	-4.1	0.3	26.4	0.9	4.0	5.2*
Cc1ccc(S(=O)(=O)N2[C@@H](Cc3ccccc3)CO[C@H]2CC(=O)c2cccs2)cc1	-0.1	4.0*	x	x	x	x
O=c1cc(-c2cccc(F)c2)oc2ccccc12	2.0	0.6	-42.5	x	x	0.9
